The source of these data is PubChem BioAssay.

Calls of active or inactive are those of the source.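 How the source made its calls, unless noted: active means viability at or under a set limit in both replicates, limit being median viability minus 3 SD (cut at about 48% in these data, passing the limit was not always enough); inconclusive means at or under the limit in just one replicate; inactive means at or above the limit in both replicates.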

The nature of experiment [1]: SK-BR-3 cell growth inhibitors, pilot screen, 24 h, human (AID 572;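 active means viability at or below 10% of carrier control in both of two separate runs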;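 further: compound exposure lasted between 18 and 24 h rather than exactly 24 h; 100% = carrier-treated control wells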). The settings on record: SK-BR-3 viability, CellTiter-Glo luminescence, at 10 µM, stronger effect = lower value. (In general: Cellular ATP, detected with luciferase, serves as a proxy for viable cell number.)
A short description of experiment [2]: HUVEC growth inhibition – cell-based, human, primary screen (AID 575;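 active means viability at or below 30% in both replicate assays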;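 further: 100% = median of untreated cell wells with 0.1% DMSO on each plate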). To be noted: HUVEC proliferation, CellTiter-Glo luminescence, 72 h; at 10 µM; stronger effect = lower value. The gist of the method: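 Test system: primary human umbilical vein endothelial cells. Quantity: 1250 cells/well. Compound: single 10 µM dose, 0.1% DMSO, from 5x medium stock. Timing: 72 h treatment at 37 °C. Detection: ATP-based CellTiter-Glo luminescent read. Benchmarks: vehicle and MePR control wells. Format: 384-well plates coated with collagen.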

Experiment [3] is described as follows: growth inhibitors of H69AR lung tumor, primary screen, human, duplicate replicates (AID 580).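 Further: 100% = mean luminescence of untreated wells and 0% = no signal.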 The settings on record: H69AR lung tumor cells viability, ATP luminescence, 72 h; at 10 µM; stronger effect = lower value.
The nature of experiment [4]: reversal of MRP1-mediated doxorubicin resistance, pilot screen, H69AR cells, doxorubicin co-treatment (AID 601;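 active means viability loss from added drug above about 55%, and viability with drug at most 40%, in both replicates, limit read from the data, passing the limit was not always enough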). The settings on record: CellTiter-Glo, 72 h, at 10 µM; for differential viability (reversal): stronger effect = higher value.
A short description of experiment [5]: 384-well plate pilot, post-Golgi transport modulator project, inhibition of yeast transport mutant growth (AID 636; in the data active means inhibition above about 31%). The settings on record: absorbance 615 nm, about 18 h, stronger effect = higher value.
Experiment [6] is described as follows: growth suppression of yeast trafficking mutant, preliminary HTS, modulators of trafficking downstream of Golgi apparatus project, 1536-format plate, OD 615 nm (AID 637; in the data active means inhibition above about 30%). To be noted: yeast transport mutant growth, absorbance 615 nm, 18 h; stronger effect = higher value.
Where [7] appears, read: H69AR cells + 2 uM doxorubicin, measured here: viability with 2 uM doxorubicin, stronger effect = lower value.
[8] abbreviates: H69AR cells, compound alone cytotoxicity.

One may read the viability as a read-out of living cells in per cent, often relative to untreated cells. By inhibition is commonly meant the change of the read-out against control, counted positive when it falls.

As for `O=C(Nc1nc(-c2cccs2)cs1)c1cccc(S(=O)(=O)N2CCCCC2)c1`, the viability is 194% (inactive) in experiment [1]; 67.2% (inactive) in experiment [2]; 66.8% (inactive) in experiment [3]; 72.2% in experiment [4] (setting [7]); 66.8% in experiment [4] (setting [8]). Besides, the differential viability (reversal) in experiment [4] (H69AR cells + 2 uM doxorubicin) was -5.37% (inactive). Besides, the values for the inhibition in experiment [5] and in experiment [6] were 3.9% (inactive) and 1.64% (inactive), respectively.

`COc1ccc(CCN2CC(O)=C(c3nc4ccccc4c(=O)[nH]3)C2=N)cc1OC`: the viability in experiment [1] was 105% (inactive); in experiment [2], 85.6% (inactive); in experiment [3], 80.8% (inactive); in experiment [4] (setting [7]) it was 85.6%; in experiment [4] (setting [8]), 80.8%. In addition, the differential viability (reversal) in experiment [4] (H69AR cells + 2 uM doxorubicin) was -4.8% (inactive). Also, the inhibition in experiment [5] was -1.95% (inactive); in experiment [6], 1.8% (inactive).

`O=C(O)Cc1ccccc1C(=O)O`: the viability is 120% (inactive) in experiment [1]; 92.2% (inactive) in experiment [2]; 95.1% (inactive) in experiment [3]; 95.4% in experiment [4] (setting [7]); 95.1% in experiment [4] (setting [8]). The differential viability (reversal) in experiment [4] (H69AR cells + 2 uM doxorubicin) is -0.3% (inactive). Besides, the inhibition in experiment [5] was -6.85% (inactive); in experiment [6] it was 1.29% (inactive).

On to `CCOc1ccc(CCNc2nc3c(c(=O)n(C)c(=O)n3C)n2CC)cc1OCC`, for which the viability was 108% (inactive) in experiment [1]; 101% (inactive) in experiment [2]; 88.9% (inactive) in experiment [3]; 87% in experiment [4] (setting [7]); 88.9% in experiment [4] (setting [8]). Moreover, the differential viability (reversal) in experiment [4] (H69AR cells + 2 uM doxorubicin) was 1.88% (inactive). Also, the inhibition is -1.73% (inactive) in experiment [5] and 3.27% (inactive) in experiment [6].

With `CCOC(=O)Nc1cc(OC)c(OC)cc1Cc1nccc2cc(OC)c(OC)cc12`, the viability in experiment [1] was 113% (inactive); in experiment [2] it was 95.7% (inactive); in experiment [3], 87.1% (inactive); in experiment [4] (setting [7]), 81.5%; in experiment [4] (setting [8]) it was 87.1%. Also, the differential viability (reversal) in experiment [4] (H69AR cells + 2 uM doxorubicin) was 5.61% (inactive). Also, the inhibition was -2.05% (inactive) in experiment [5] and 28.7% (inactive) in experiment [6].

Consider `CCOc1cc(C(=O)Nc2ncccn2)cc(OCC)c1OCC`, for which the viability is 117% (inactive) in experiment [1]; 105% (inactive) in experiment [2]; 87.5% (inactive) in experiment [3]; 82.7% in experiment [4] (setting [7]); 87.5% in experiment [4] (setting [8]). Also, the differential viability (reversal) in experiment [4] (H69AR cells + 2 uM doxorubicin) was 4.8% (inactive). In addition, the inhibition in experiment [5] is -2.86% (inactive); in experiment [6], 5.08% (inactive).

In the case of `O=C(O)c1ccc(CSc2ncn[nH]2)cc1`, the viability was 107% (inactive) in experiment [1]; 105% (inactive) in experiment [2]; 94.4% (inactive) in experiment [3]; 101% in experiment [4] (setting [7]); 94.4% in experiment [4] (setting [8]). The differential viability (reversal) in experiment [4] (H69AR cells + 2 uM doxorubicin) was -6.27% (inactive). For the same compound, the inhibition in experiment [5] was -6.16% (inactive); in experiment [6] it was 0.55% (inactive).

For the compound `CCCCN1C(=O)C2C(C(=O)Nc3cccc(OC)c3)C3C=CC2(O3)C1C(=O)NC1CCCCC1C` (stereo unspecified), the viability in experiment [1] was 101% (inactive); in experiment [2] it was 82.7% (inactive); in experiment [3] it was 82.1% (inactive); in experiment [4] (setting [7]), 78.2%; in experiment [4] (setting [8]), 82.1%. Further, the differential viability (reversal) in experiment [4] (H69AR cells + 2 uM doxorubicin) is 3.86% (inactive). The inhibition in experiment [5] was -2.86% (inactive); in experiment [6], -3.11% (inactive).

As to `CCN(CC)CCOC(=O)C1(C2CCCCC2)CCCCC1`, the viability in experiment [1] is 114% (inactive); in experiment [2], 72.7% (inactive); in experiment [3] it was 86.3% (inactive); in experiment [4] (setting [7]) it was 83.2%; in experiment [4] (setting [8]), 86.3%. Moreover, the differential viability (reversal) in experiment [4] (H69AR cells + 2 uM doxorubicin) was 3.1% (inactive). The results for the inhibition in experiment [5] and in experiment [6] were -2.6% (inactive) and -3.33% (inactive), respectively.

Take `CCCNC(=O)c1cc(S(=O)(=O)N2CCc3ccccc32)ccc1F`: the viability in experiment [1] was 89% (inactive); in experiment [2], 113% (inactive); in experiment [3], 97% (inactive); in experiment [4] (setting [7]) it was 90.3%; in experiment [4] (setting [8]) it was 97%. In addition, the differential viability (reversal) in experiment [4] (H69AR cells + 2 uM doxorubicin) is 6.73% (inactive). Also, the inhibition in experiment [5] is -6.13% (inactive); in experiment [6] it was 2.18% (inactive).

As for `COc1ccc(-c2noc(CCN3C(=O)c4ccccc4C3=O)n2)cc1OC`, the viability was 140% (inactive) in experiment [1]; 105% (inactive) in experiment [2]; 93.9% (inactive) in experiment [3]; 76.1% in experiment [4] (setting [7]); 93.9% in experiment [4] (setting [8]). In experiment [4] (H69AR cells + 2 uM doxorubicin), the differential viability (reversal) was 17.8% (inactive). In addition, the inhibition is -4.03% (inactive) in experiment [5] and -1.15% (inactive) in experiment [6].

In the case of `CCCc1cc(=O)[nH]c(Nc2ccc(OC)c(Cl)c2)n1`, the viability in experiment [1] was 115% (inactive); in experiment [2], 76.1% (inactive); in experiment [3] it was 70.6% (inactive); in experiment [4] (setting [7]), 78.2%; in experiment [4] (setting [8]), 70.6%. Besides, the differential viability (reversal) in experiment [4] (H69AR cells + 2 uM doxorubicin) was -7.59% (inactive). Besides, the inhibition is -3.51% (inactive) in experiment [5] and 4.43% (inactive) in experiment [6].

`NC(N)=NC(N)=NCCc1ccccc1`: the viability in experiment [1] was 103% (inactive); in experiment [2], 104% (inactive); in experiment [3], 99.4% (inactive); in experiment [4] (setting [7]), 99.6%; in experiment [4] (setting [8]) it was 99.4%. Also, in experiment [4] (H69AR cells + 2 uM doxorubicin), the differential viability (reversal) was -0.22% (inactive). For the same compound, the inhibition in experiment [5] is 0.65% (inactive); in experiment [6] it was -0.67% (inactive).

For the compound `CC1(C)NC(=O)N(CC(O)CN2CCCC2)C1=O` (stereo unspecified), the viability in experiment [1] was 96% (inactive); in experiment [2], 103% (inactive); in experiment [3], 97.2% (inactive); in experiment [4] (setting [7]), 94.2%; in experiment [4] (setting [8]), 97.2%. In addition, the differential viability (reversal) in experiment [4] (H69AR cells + 2 uM doxorubicin) was 2.99% (inactive). Also, the inhibition in experiment [5] was 0.13% (inactive); in experiment [6] it was -2.79% (inactive).

`CC1(C)CC(=O)C2=C(C1)Nc1ccccc1N=C2`: the viability in experiment [1] was 66% (inactive); in experiment [2], 82.3% (inactive); in experiment [3], 70.3% (inactive); in experiment [4] (setting [7]) it was 90%; in experiment [4] (setting [8]) it was 70.3%. The differential viability (reversal) in experiment [4] (H69AR cells + 2 uM doxorubicin) was -19.7% (inactive). The inhibition in experiment [5] was -0.41% (inactive); in experiment [6], 2.73% (inactive).

As to `O=C1C2CC=C(Cl)CC2C(=O)N1CNc1ccccn1` (stereo unspecified), the viability in experiment [1] is 112% (inactive); in experiment [2], 108% (inactive); in experiment [3], 98.8% (inactive); in experiment [4] (setting [7]), 105%; in experiment [4] (setting [8]), 98.8%. In addition, the differential viability (reversal) in experiment [4] (H69AR cells + 2 uM doxorubicin) was -6.09% (inactive). Further, the inhibition in experiment [5] is -2.05% (inactive); in experiment [6], 5.65% (inactive).

Regarding `C=CCc1ccccc1OCC(O)CNC(C)C` (stereo unspecified), the viability was 82% (inactive) in experiment [1]; 70.1% (inactive) in experiment [2]; 91.3% (inactive) in experiment [3]; 100% in experiment [4] (setting [7]); 91.3% in experiment [4] (setting [8]). For the same compound, the differential viability (reversal) in experiment [4] (H69AR cells + 2 uM doxorubicin) is -8.68% (inactive). The inhibition in experiment [5] is -2.34% (inactive); in experiment [6], 1.67% (inactive).
